An excerpt weighted towards active compounds, which were near 2.9% of everything screened.
VIM-2 inh = inhibitors of Pseudomonas aeruginosa VIM-2 metallo-beta-lactamase; actives 0.89% (n = 290,000); purified VIM-2, nitrocefin hydrolysis, epi-absorbance fluorescence; AID 1527; inhibition, % at 5.6 µM;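 active = inhibition above the mean of all tested compounds plus 3 SD, cutoff set per screening run, cut at about 7.5% in these data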;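 also: red hydrolysis product quenches plate fluorescence so inhibitors raise well fluorescence; 0% = enzyme with DMSO and 100% = DMSO without enzyme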
NALP3 yeast inh = inhibitors of NALP3 inflammasome in yeast; AID 2825; Yeast reconstituted NLRP3/ASC/caspase-1, beta-gal luminescence, 24 h; inhibition, % at 10 µM; actives 0.39% (n = 330,000);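 active = inhibition of 50% or more; inactive = inhibition below 50%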;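 also: plate controls were induced DMSO wells for no effect and uninduced yeast grown without galactose for full effect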
NALP1 yeast inh = NALP1 inhibition. actives 0.61% (n = 280,000). S. cerevisiae NALP1/ASC/caspase-1 growth, X-gal OD620, 72 h. AID 2071. inhibition, % at 10 µM; in the data active = inhibition mostly above about 24%, no sharp cut-off; inactive = mostly below about 32%
PolyA inhibitor = yeast polyadenylation inhibition; S. cerevisiae SKY197-pL101 polyadenylation reporter, beta-gal luminescence; efflux-impaired pdr1/pdr3 knockout yeast; score 100 = 6 SD above DMSO; activity score, % at 12 µM; actives 0.02% (n = 300,000);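 active = lowest replicate activity score at least 50, where 100 means six control SD above control mean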;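 also: yeast exposed to compound for 9 h at 30 °C; higher score means more reporter readthrough which indicates perturbed polyadenylation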
IMP-1 inhibitor = inhibitors of Pseudomonas aeruginosa IMP-1 metallo-beta-lactamase; purified IMP-1, nitrocefin hydrolysis, epi-absorbance fluorescence; inhibition, % at 5.6 µM; actives 0.45% (n = 290,000); AID 1556;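 active = inhibition above the mean plus 3 SD of all compounds in the same screening run, cut at about 4.5% in these data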;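 also: 0% = IMP-1 with DMSO and 100% = DMSO wells lacking enzyme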
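System – purified recombinant IMP-1 beta-lactamase · Input – IMP-1 dispensed at 0.2 nM · Timing – 15 min preincubation plus 25 min reaction at 25 °C · Signal – Epi-absorbance fluorescence, 480 nm excitation, 530 nm emission · Measure – percent IMP-1 inhibition derived from blank-referenced optical density · Controls – Enzyme-plus-DMSO low control, enzyme-free DMSO high control · Replication – singlicate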
SUMO Mot1 rescue = inhibitors of SUMOylation pathway: yeast Mot1-301 growth rescue. actives 1% (n = 320,000). S. cerevisiae Mot1-301 growth rescue, ATP luminescence, 38.5C; percent above DMSO median, 100 means doubled. AID 2716. growth rescue, % at 18.8 µM;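 active = every valid replicate shows activation above 250% relative to neutral control wells; inactive = the rest, any valid replicate at or below 250%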;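 also: OY570 slx delta 5 strain wells were the positive control but not used for scaling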
NALP3 yeast conf = confirmation of NALP3 inhibitors in yeast; shares compounds with NALP3 yeast inh; yeast expressing human NALP3, luminescence; inhibition, % at 10 µM; actives 81% (n = 1,300); AID 435006; in the data active = inhibition above about 48%
Casp1-ASC yeast = counter-screen for NALP3 inhibitors: yeast caspase-1-ASC; inhibition, % at 10 µM; actives 66% (n = 1,000); yeast expressing Caspase-1-ASC, luminescence counter screen; AID 488784; shares compounds with NALP3 yeast inh
NALP3 yeast rt = retest-confirmed inhibitor of NALP3 in yeast; shares compounds with NALP3 yeast inh; yeast expressing human NALP3, luminescence read-out; inhibition, % at 10 µM; actives 53% (n = 1,000); AID 488794
Starred values were filed as active, the others as inactive; · = not tested or not shown. Rule as the data show it, unless noted: active = inhibition above about 50%; inactive = the rest.

SMILES	VIM-2 inh	NALP3 yeast inh	NALP1 yeast inh	PolyA inhibitor	IMP-1 inhibitor	SUMO Mot1 rescue	NALP3 yeast conf	others
COc1ccc(Cl)cc1NC(=O)CN(C)C(=O)c1cccc2cccnc12	·	2	·	·	·	0	·
CCOC(=O)Cc1csc(NC(=O)c2ccncc2)n1	-2	20	-5	3	-2	-11	·
Cc1c(C(=O)NCCC2=CCCCC2)oc2ccc(S(=O)(=O)N3CCOCC3)cc12	-3	58*	6	·	-3	-11	62*	Casp1-ASC yeast=55*;NALP3 yeast rt=43
Cn1c(SCC(=O)CC(=O)Nc2ccccc2)nnc1-c1ccc(O)cc1	-3	19	-11	-3	-3	-24	·
COc1cc(/C=C/C(=O)OCC(=O)N(C)C2CCS(=O)(=O)C2)ccc1OC(F)F (stereo unspecified)	0	-2	4	21	2	7	·
N#Cc1ccc(NC(=O)Nc2ccc(Cl)cc2)cc1	-3	72*	71*	-13	-3	-20	57*	Casp1-ASC yeast=48;NALP3 yeast rt=60*
COc1ccc2cc3cc(C(=O)N4CCN(c5ccccn5)CC4)oc3nc2c1	-4	22	13	-31	-2	20	·
Cc1ccc2nc(NC(=O)Cn3nc(C)c([N+](=O)[O-])c3C)sc2c1	-2	50	26	32	0	76	-2
C=CCSc1n[nH]c(-c2ccc(OCCC)cc2)n1	-1	57*	18	-21	-2	33	73*	Casp1-ASC yeast=56*;NALP3 yeast rt=48
Cc1ccc2cccc(NC(=S)NC(=O)c3ccnn3C)c2n1	6	26	0	-6	-3	-6	·

Screening results deposited in PubChem by several laboratories.
